The species entered for series [1] is Cavia porcellus. Briefly: Evaluated for increase in maximal driving frequency in isolated guinea pig atria. The class given is functional. In outline:
(§1)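 Guinea pig left atria in modified Tyrode's gassed 98% O2/2% CO2, 1 g resting tension, driven with 1 ms pulses at 3× threshold. Runs separated by 5 min at 0.5 Hz. Control is the mean of 3 predrug runs; the value is the mean of runs at 5 and 10 min after each cumulative addition, concentration doubled every 10 min. EC30 read from curves.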

A short description of series [2]: Ratio of contractility to atrial rate in isolated guinea pig atria. The class given is functional, Cardiac atrium. Summed up: (§2)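 Ratios of EC30 values from isolated guinea pig atria. Atrial rate was measured in spontaneously beating atria at 37 °C after at least 30 min of equilibration, until rate varied by no more than 5 beats/min. Contractility was measured in left atria driven at 2.5 Hz, 30 °C. Maximal driving frequency was found by stepwise pacing. Compound was added cumulatively, concentration doubled every 10 min.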

Series [3] is filed under the species Cavia porcellus. Briefly: Evaluated for decrease in spontaneous frequency of atrial rate in isolated guinea pig atria. It counts as functional. The following applies: Cardiac atrium. In outline: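 Atria dissected from guinea pigs of various breeds (300–500 g, either sex) and suspended in modified Tyrode's solution gassed with 98% O2/2% CO2, resting tension 1 g. Spontaneously beating atria at 37 °C, equilibrated at least 30 min until rate stable within 5 beats/min. Drug added cumulatively, concentration doubled every 10 min. EC30 = concentration reducing predrug rate by 30%, read from curves.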

For series [4], the species on record is Cavia porcellus. The series is described as follows: Evaluated for decrease in contractility in isolated guinea pig atria. It counts as functional. In outline: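 Electrically driven left guinea pig atria (300–500 g, either sex) in modified Tyrode's gassed 98% O2/2% CO2, 30 °C, 1 g resting tension. Stimulation 3 ms rectangular pulses at 1.5× threshold, 2.5 Hz, after 20 min equilibration. Isometric force in grams. Concentrations added cumulatively, doubled every 10 min, one atrium per experiment. EC30 (30% fall from predrug value) read from curves.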

For series [5], the species on record is Cavia porcellus. The series is described as follows: Evaluated for decrease in maximal driving frequency in isolated guinea pig atria. The class given is functional. In outline:
as §1

Series [6] in a line: EC30 ratio of maximal driving frequency to atrial rate in isolated guinea pig atria. The class given is functional, Cardiac atrium. In outline: as §2
Series [7] in a line: EC30 ratio of contractility to atrial rate in isolated guinea pig atria. The class given is functional, Cardiac atrium. In outline:
as §2

Series [8] concerns Rattus norvegicus. Briefly: Dose required to decrease heart rate after iv injection to spinal rats. It counts as functional. Summed up:
(§3)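 Male Chbb:THOM rats, 200–250 g, under pentobarbital sodium 50 mg/kg ip, atropine sulfate 1 mg/kg sc, trachea cannulated. Medulla cut at C1, brain destroyed, artificially ventilated. Jugular iv injections given cumulatively, dose doubled every 2 min, 3 doses per animal, top cumulative dose 10 mg/kg. ECG-triggered tachograph heart rate. D150 (dose lowering rate 150 beats/min) read graphically from log dose–response curves; n = 6 rats.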

Series [9] can be described thus: Partition coefficient (logD7.4). Particulars: octanol/water, pH 7.4.
Series [10] in a line: Dissociation constant (pKa). The class given is physicochemical.
For series [11], the species on record is Rattus norvegicus. The series is described as follows: Evaluated for decreased heart rate in spinal rats, relative activity was determined. The class given is functional. In outline:
as §3

The structures appear in SMILES notation. Converted amounts (≈) assume the structure as drawn.

As to `C[N+](C)(C)CCOC(N)=O.[Cl-]` [CARBACHOL], the concentration for an effect of 30% (EC30) in the series filed under Cavia porcellus [1] turned out to be 0.09 µg/mL; in the series listed under Cavia porcellus [3], 0.029 µg/mL; in the series filed under Cavia porcellus [4], 0.0065 µg/mL. For the same molecule, the Ratio in series [2] was 0.22.
For the molecule `COc1ccc(CCN(C)CCCC(C#N)(c2ccc(OC)c(OC)c2)C(C)C)cc1OC` (centres undefined), the results for the EC30 in the series filed under Cavia porcellus [5], in the series listed under Cavia porcellus [3] and in the series listed under Cavia porcellus [4] were 6.5 µg/mL (≈ 14.3 µM), 0.2 µg/mL (≈ 0.44 µM) and 0.24 µg/mL (≈ 0.528 µM), respectively. Further, the Ratio in series [2] amounted to 1.2.
As for `C=C[C@H]1CN2CC[C@H]1C[C@@H]2[C@@H](O)c1ccnc2ccc(OC)cc12` [QUINIDINE], the Ratio in series [6] is recorded as 0.9; in series [7], 8.6. The values for the concentration for an effect of 30% (EC30) in the series listed under Cavia porcellus [5], in the series filed under Cavia porcellus [3] and in the series listed under Cavia porcellus [4] were 6.5 µg/mL (≈ 20 µM), 7.2 µg/mL (≈ 22.2 µM) and 62 µg/mL (≈ 191 µM), respectively.
For `Brc1cccc(Br)c1N(CC1CC1)C1=NCCN1`, the Ratio is 18 in series [6] and 146 in [7]. In the series on Rattus norvegicus [8], the D150 came to 0.62 mg/kg. Besides, the logD in [9] is -1.12. The values for the concentration for an effect of 30% (EC30) in the series listed under Cavia porcellus [5], in the series filed under Cavia porcellus [3] and in the series filed under Cavia porcellus [4] were 12 µg/mL (≈ 32.2 µM), 0.65 µg/mL (≈ 1.74 µM) and 95 µg/mL (≈ 255 µM), respectively. In [10], this molecule showed a pKa of 10.9. Besides, in the series listed under Rattus norvegicus [11], the Relative activity was 1.
Consider `CCCCN(C1=NCCN1)c1c(Br)cccc1Br`, for which the D150 with Rattus norvegicus [8] was found to be 1.35 mg/kg. The logD in series [9] was -2.5. The molecule further yielded a pKa in [10] of 11. Also, the Relative activity in the series filed under Rattus norvegicus [11] was found to be 0.46.
`CCN(C1=NCCN1)c1c(Br)cccc1Br`: in the series on Rattus norvegicus [8], the D150 stood at 0.75 mg/kg. Besides, the logD in [9] was -1.01. The pKa in series [10] came to 11.1. In the series filed under Rattus norvegicus [11], this molecule yielded a Relative activity of 0.83.
Take `Brc1cccc(Br)c1N(Cc1ccco1)C1=NCCN1`: the D150 in the series on Rattus norvegicus [8] was determined as 2.8 mg/kg. Further, the logD in series [9] was -0.52. The molecule further showed a pKa in series [10] of 10.5. Also, the Relative activity in the series filed under Rattus norvegicus [11] is 0.22.

Broadly, the EC30 is the point of the concentration-response curve where the effect stands at 30%. Broadly, the logD is lipophilicity at a set pH, counting ionised and neutral species. Lower therefore signals a more hydrophilic compound. The pKa is the pH at which an ionisable group is half protonated. Higher therefore signals a weaker acid or stronger base.

Source of the values: ChEMBL document CHEMBL1121557, “Chemistry, pharmacology, and structure-activity relationships with a new type of imidazolines exerting a specific bradycardic action at a cardiac site” (J Med Chem, 1980).
